Source: ChEMBL document CHEMBL4196022, “Alkynyl-containing phenylthiazoles: Systemically active antibacterial agents effective against methicillin-resistant Staphylococcus aureus (MRSA)” (Eur J Med Chem, 2018)
pIC50: −log10 of the molar value. In brackets after ≈: the same amount, converted by molar mass. Activity calls are given as the source filed them. No cut-off for these calls is given here.

What was measured:
Staphylococcus aureus [1] = experiment: Bactericidal activity against methicillin-resistant Staphylococcus aureus NRS107 up to 18 hrs by broth microdilution assay; format: functional; settings: NRS107, 18 h, read-out: MBC99.9
Staphylococcus aureus [2] = experiment: Inhibition of UPPS/UPPP in vancomycin-resistant Staphylococcus aureus VRS10 assessed as potentiation of vancomycin-induced antibacterial activity by measuring fold reduction in vancomycin MIC at 0.5 times MIC preincubated for 30 mins followed by vancomycin addition measured after 20 to 22 hrs by broth microdilution assay relative to control
Summary of the method: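 VRS10 suspension pre-exposed to compound at ½ × MIC for 30 min at room temperature. […] Incubation at 37 °C for 20–22 h before the MIC was read; untreated bacteria served as control.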

Staphylococcus aureus [3] = experiment: Antibacterial activity against methicillin-resistant Staphylococcus aureus USA300 in Balb/c mouse skin infection model assessed as reduction in bacterial burden in wounded skin area at 2% administered topically twice daily for 5 consecutive days measured 12 hrs post last dose relative to control; format: functional; design: scale not given: the % may be the effect or the level left
Summary of the method: (§1)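 Female Balb/c mice, 8 weeks old, n=5 per group. Intradermal injection of 40 μL of 1.32×10^9 CFU/mL USA300; a wound formed by ~66 h. Treated topically with a 2% suspension in petroleum jelly twice daily for 5 days; the vehicle group served as control. Wounds excised 12 h after the last dose, homogenized in PBS and plated on mannitol salt agar; sites also observed for redness and swelling.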

[4] = Terminal phase volume of distribution in Sprague-Dawley rat at 2 uM administered as single iv bolus dose by LC-MS/MS analysis; format: ADME, organism-based; settings: in vivo, read-out: Vbeta
Summary of the method: (§2)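 Male naïve Sprague-Dawley rats (three animals) received an IV bolus of a 2 μM solution. EDTA-K2 blood was sampled over 12 h post dose. Plasma was protein-precipitated with acetonitrile and quantified by LC/MS/MS. Parameters came from two-compartmental pharmacokinetic analysis.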

Staphylococcus aureus [5] = experiment: Ratio of MBC to MIC for methicillin-resistant Staphylococcus aureus NRS123 (USA400); format: functional
Summary of the method: (§3)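 MBC/MIC ratio. […] MBC by plating no-growth wells onto tryptic soy agar at 37 °C for at least 18 h; taken as the concentration giving 99.9% growth inhibition.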

Staphylococcus aureus [6] = experiment: Antibacterial activity against methicillin-resistant Staphylococcus aureus NRS123 (USA400) infected in mouse J774 cells at 8 ug/ml after 24 hrs; format: functional, organism-based
Summary of the method: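 J774 macrophages grown in DMEM with 10% FBS at 37 °C, 5% CO2. Infected with USA400 at MOI ~100:1 for 1 h, then washed with gentamicin 50 μg/mL. Treated in triplicate wells for 24 h, washed with gentamicin again and lysed with 0.1% Triton X-100. Lysate plated on tryptic soy agar for 18–22 h; CFU/mL counted.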

[7] = Half life in human liver microsomes at 0.1 uM preincubated for 5 mins followed by NDAPH addition measured up to 60 mins by HPLC-MS/MS analysis; settings: 1 h
[8] = Efflux ratio of apparent permeability in human Caco2 cells at 10 uM after 60 mins by LC-MS/MS analysis; format: ADME, cell-based; settings: caco-2, 1 h
Summary of the method: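 Caco-2 monolayers were seeded at 1 × 10^5 cells/cm2 and differentiated for three weeks. Test article was at 10 μM (1% DMSO) in HBSS-MES pH 6.5 or HBSS-HEPES pH 7.4 and added to the donor side. Incubation ran 60 min (A→B) or 40 min (B→A), and receiver buffer was analysed by LC/MS/MS. Lucifer yellow and fluorescein checked monolayer integrity. Efflux ratio = Papp(B→A)/Papp(A→B).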

Staphylococcus aureus [9] = experiment: Ratio of MBC to MIC for vancomycin-resistant Staphylococcus aureus VRS12; format: functional; summary of the method: as §3
Mus musculus [10] = experiment: Induction of inflammation in Balb/c mouse infected with methicillin-resistant Staphylococcus aureus USA300 assessed as redness around wounded skin area at 2% administered topically twice daily for 5 consecutive days measured 12 hrs post last dose relative to control; format: organism-based; settings: in vivo, topical_or_ocular; summary of the method: as §1
[11] = biological target: T1, Ditrans,polycis-undecaprenyl-diphosphate synthase ((2E,6E)-farnesyl-diphosphate specific) (Escherichia coli (strain K12), UniProt P60472); experiment: Inhibition of Escherichia coli UPPS using IPP and FPP as substrate preincubated for 30 mins followed by substrate addition measured after 20 mins by malachite green phosphate assay
T1 sequence (P60472 whole entry): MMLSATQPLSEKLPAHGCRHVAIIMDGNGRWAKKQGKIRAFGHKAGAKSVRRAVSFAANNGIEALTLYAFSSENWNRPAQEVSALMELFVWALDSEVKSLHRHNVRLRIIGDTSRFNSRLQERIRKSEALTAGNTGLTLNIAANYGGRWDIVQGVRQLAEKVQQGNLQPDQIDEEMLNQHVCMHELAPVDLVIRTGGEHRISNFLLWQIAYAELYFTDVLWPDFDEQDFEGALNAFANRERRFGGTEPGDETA

[12] = Apparent permeability from basolateral to apical side in human Caco2 cells at 10 uM after 60 mins by LC-MS/MS analysis; format: ADME, cell-based; settings: caco-2, 1 h
Staphylococcus aureus [13] = experiment: Bactericidal activity against methicillin resistant vancomycin-resistant Staphylococcus aureus VRS10 up to 18 hrs by broth microdilution assay; format: functional; settings: VRS10, 18 h, read-out: MBC99.9
Rattus norvegicus = experiment: AUC in Sprague-Dawley rat at 2 uM administered as single iv bolus dose by LC-MS/MS analysis; format: ADME, organism-based; settings: in vivo; summary of the method: as §2
J774 = experiment: Cytotoxicity against mouse J774 cells assessed as reduction in cell viability up to 8 ug/ml after 24 hrs by MTS assay; format: cell-based; settings: j774, 24 h
Summary of the method: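 J774 murine macrophages were grown in DMEM with 10% FBS at 37 °C, 5% CO2. Compounds were tested at 8, 16 and 32 μg/mL in triplicate for 24 h, with a DMSO-matched control. MTS was added for 4 h and absorbance read at 490 nm. Viability is given as % of DMSO control (mean ± SD); Student t-test with Holm-Sidak test.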

Mus musculus [14] = experiment: Induction of inflammation in Balb/c mouse infected with methicillin-resistant Staphylococcus aureus USA300 assessed as swelling around wounded skin area at 2% administered topically twice daily for 5 consecutive days measured 12 hrs post last dose; format: organism-based; settings: in vivo, topical_or_ocular; summary of the method: as §1
Staphylococcus aureus [15] = experiment: Bactericidal activity against methicillin-resistant Staphylococcus aureus USA300 up to 18 hrs by broth microdilution assay; format: functional; settings: USA300, 18 h, read-out: MBC99.9
Staphylococcus aureus [16] = experiment: Ratio of MBC to MIC for methicillin-resistant Staphylococcus aureus NRS107; format: functional; summary of the method: as §3
Staphylococcus aureus [17] = experiment: Antibacterial activity against methicillin-resistant Staphylococcus aureus USA300 infected in Caenorhabditis elegans AU37 assessed as reduction in bacterial burden at 20 ug/ml after 18 hrs relative to control; format: functional; design: scale not given: the % may be the effect or the level left
Summary of the method: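 L4-stage C. elegans AU37 infected on USA300 lawns for 6 h and washed with M9 buffer. 25–30 worms per well exposed to 20 μg/mL for 18 h, in triplicate. Worms then lysed and plated on TSA with 5 μg/mL nalidixic acid for 17 h at 37 °C. CFU per worm expressed as % reduction versus PBS.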

Staphylococcus aureus [18] = experiment: Antibacterial activity against methicillin-resistant Staphylococcus aureus NRS123 (USA400) after 20 hrs by broth microdilution assay; format: functional
Summary of the method: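 Broth microdilution per CLSI in cation-adjusted Mueller Hinton broth. Compounds serially diluted, in triplicate. Incubation at 37 °C for at least 20 hours. MIC taken as the lowest concentration with no visible bacterial growth.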

## C/C(=N\NC(=N)N)c1sc(-c2ccc(C#CC3CC3)cc2)nc1C
Staphylococcus aureus [1]
  MBC: 2 µg/mL (≈ 5.93 µM)
Staphylococcus aureus [2]
  fold change (FC): 512
Staphylococcus aureus [3]
  Activity: 73%
[4]
  Vd at 2 µM: 18.5 L
Staphylococcus aureus [5]
  Ratio: <=3
Staphylococcus aureus [6]
  Activity: inactive
[7]
  t1/2: 4.87 h
[8]
  Ratio: 69
Staphylococcus aureus [9]
  Ratio: <=3
Mus musculus [10]
  Activity: Non-Toxic
[11]
  pIC50: 4.42
[12]
  Papp: 0.35 ×10⁻⁶ cm/s
Staphylococcus aureus [13]
  MBC: 4 µg/mL (≈ 11.9 µM)
Rattus norvegicus
  AUC: 690 ng·h/mL
J774
  Activity: Non-Toxic
Mus musculus [14]
  Activity: Non-Toxic
Staphylococcus aureus [15]
  MBC: 4 µg/mL (≈ 11.9 µM)
Staphylococcus aureus [16]
  Ratio: <=3
Staphylococcus aureus [17]
  Activity: 90%
Staphylococcus aureus [18]
  MIC: 2 µg/mL (≈ 5.93 µM)
